Our source for the Ki and Inhibition values is ChEMBL document CHEMBL1128488, “4-Diazinyl- and 4-pyridinylimidazoles: potent angiotensin II antagonists. A study of their activity and computational characterization” (J Med Chem, 1995).

Each structure is given as a SMILES string. pKi: −log10 of the molar value.

Test [1] has as its target T1, Angiotensin II receptor (AT-1) type-1 (Rattus norvegicus, UniProt P29089+P25095).
T1 sequence (P29089 whole entry): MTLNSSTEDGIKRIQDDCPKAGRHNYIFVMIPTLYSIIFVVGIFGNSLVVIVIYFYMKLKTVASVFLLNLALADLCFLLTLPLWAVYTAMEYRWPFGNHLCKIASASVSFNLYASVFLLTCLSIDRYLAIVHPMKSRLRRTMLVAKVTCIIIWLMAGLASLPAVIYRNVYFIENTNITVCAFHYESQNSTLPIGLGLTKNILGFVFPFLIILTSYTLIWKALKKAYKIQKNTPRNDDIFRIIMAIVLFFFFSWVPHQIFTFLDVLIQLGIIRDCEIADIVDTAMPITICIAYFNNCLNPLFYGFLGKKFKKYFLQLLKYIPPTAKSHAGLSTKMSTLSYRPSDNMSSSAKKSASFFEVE
T1 sequence (P25095 whole entry): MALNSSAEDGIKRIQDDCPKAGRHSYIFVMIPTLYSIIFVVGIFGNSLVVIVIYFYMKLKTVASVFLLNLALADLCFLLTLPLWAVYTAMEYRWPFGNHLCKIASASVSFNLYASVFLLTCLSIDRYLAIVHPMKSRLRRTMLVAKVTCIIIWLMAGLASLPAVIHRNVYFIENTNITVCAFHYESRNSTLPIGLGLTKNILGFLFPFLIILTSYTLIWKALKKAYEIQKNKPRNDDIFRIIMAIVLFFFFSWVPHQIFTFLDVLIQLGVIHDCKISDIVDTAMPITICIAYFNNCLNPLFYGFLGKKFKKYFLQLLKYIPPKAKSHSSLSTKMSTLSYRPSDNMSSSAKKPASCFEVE
Kind of test: Inhibition of [3H]angiotensin II binding to rat adrenal cortex membrane containing angiotensin II receptor, type 1. It counts as tissue-based.

The test system of test [2] is Rattus norvegicus. Description: In vivo concentration inhibiting angiotensin II (A II) induced pressor response in conscious normotensive rats 30 mins after oral administration of 2 uM/kg. The test is classed as functional. The method, boiled down: (§1)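 Male Sprague-Dawley rats (280–340 g), premedicated ip with fentanyl/fluanisone and anesthetized with pentobarbital iv during preparation, then tested conscious. Vehicle or compound given orally by stomach tube at 2 μmol kg−1. A II bolus injections every 15 min for the first hour, then every 30 min, over 4 h.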

The test system of test [3] is Rattus norvegicus. Description: In vivo concentration inhibiting angiotensin II (A II) induced pressor response in conscious normotensive rats 15 mins after oral administration of 2 uM/kg. It counts as functional. The method, boiled down:
as §1

Broadly, the Ki is the dissociation constant of the complex between target and ligand, obtained from inhibition or displacement. A higher Ki goes with weaker binding. One may read the Inhibition as the relative decrease from the control value, in per cent. What is called pKi is the negative decadic logarithm of the Ki, by convention in mol/L.

As to `CCCCc1nc(-c2nc(C)ccc2OC)cn1Cc1ccc(-c2ccccc2-c2nn[nH]n2)cc1`, in test [1], the inhibition constant Ki is recorded as 250 nM.

`CCCCc1nc(-c2ncccc2OC)cn1Cc1ccc(-c2ccccc2-c2nn[nH]n2)cc1` registered a Ki in test [1] of 290 nM.

On to `CCCCc1nc(-c2cncc(C(=O)OC)c2)cn1Cc1ccc(-c2ccccc2-c2nn[nH]n2)cc1`, for which the Ki in test [1] came to 30 nM. Consider `CCCCc1nc(-c2cc(C(=O)OC)cc(C)[n+]2[O-])cn1Cc1ccc(-c2ccccc2-c2nn[nH]n2)cc1`, for which, in test [1], the Ki was found to be 180 nM. Still for that read-out and setting: the value for `CCCCc1nc(-c2nccnc2C(=O)OC)cn1Cc1ccc(-c2ccccc2-c2nn[nH]n2)cc1` was 90 nM. Regarding `CCCCc1nc(-c2ccc(C)[n+]([O-])n2)cn1Cc1ccc(-c2ccccc2-c2nn[nH]n2)cc1`, the Inhibition with Rattus norvegicus [2] was -27%. Also, in test [1], the Ki is reported as 40 nM. In test [1], `CCCCc1nc(-c2cnc[n+]([O-])c2)cn1Cc1ccc(-c2ccccc2-c2nn[nH]n2)cc1` returned a Ki of 25 nM. As for `CCCCc1nc(-c2c(C(=O)OC)c(C)cc(C)[n+]2[O-])cn1Cc1ccc(-c2ccccc2-c2nn[nH]n2)cc1`, the Inhibition in the test with Rattus norvegicus [2] is -29%. The Ki in test [1] amounted to 9.1 nM. In the case of `CCCCc1nc(-c2ncccc2C(=O)OC)cn1Cc1ccc(-c2ccccc2-c2nn[nH]n2)cc1`, in test [1], the Ki worked out at 40 nM. Same read-out and setting: in the case of `CCCCc1nc(-c2cccnc2C(=O)OC)cn1Cc1ccc(-c2ccccc2-c2nn[nH]n2)cc1` it was 45 nM.

Consider `CCCCc1nc(-c2cccc(OC)n2)cn1Cc1ccc(-c2ccccc2-c2nn[nH]n2)cc1`, for which the Inhibition in the test with Rattus norvegicus [3] is -11%. Moreover, the Ki in test [1] is reported as 25 nM. In test [1], `CCCCc1nc(-c2cncnc2)cn1Cc1ccc(-c2ccccc2-c2nn[nH]n2)cc1` displayed a Ki of 42 nM. Regarding `CCCCc1nc(-c2ccc(C)n[n+]2[O-])cn1Cc1ccc(-c2ccccc2-c2nn[nH]n2)cc1`, the Inhibition with Rattus norvegicus [2] was -35%. Further, the Ki in test [1] was 44 nM. In test [1], `CCCCc1nc(-c2nc(C)ccc2C(=O)OC)cn1Cc1ccc(-c2ccccc2-c2nn[nH]n2)cc1` displayed an inhibition constant (Ki) of 32 nM. Still for that read-out and setting: the value for `CCCCc1nc(-c2ncccn2)cn1Cc1ccc(-c2ccccc2-c2nn[nH]n2)cc1` was 59 nM. Still for that read-out and setting: in the case of `CCCCc1nc(-c2ccc(C(=O)OC)c[n+]2[O-])cn1Cc1ccc(-c2ccccc2-c2nn[nH]n2)cc1` it was 27 nM.

Take `CCCCc1nc(-c2nc(C)c[n+]([O-])c2C)cn1Cc1ccc(-c2ccccc2-c2nn[nH]n2)cc1`: the Inhibition with Rattus norvegicus [2] was -21%. The inhibitory constant (Ki) in test [1] was 4.4 nM. Turning to `CCCCc1nc(-c2ccc(C)nn2)cn1Cc1ccc(-c2ccccc2-c2nn[nH]n2)cc1`, the Inhibition with Rattus norvegicus [3] is -30%. This molecule displayed a Ki in test [1] of 12 nM. With `CCCCc1nc(-c2c(OC)ccc(C)[n+]2[O-])cn1Cc1ccc(-c2ccccc2-c2nn[nH]n2)cc1`, the Inhibition in the test on Rattus norvegicus [2] is -22%. In addition, the Ki in test [1] came out at 38 nM. On the same counts, the results for `CCCCc1nc(-c2cccc(C(=O)OC)n2)cn1Cc1ccc(-c2ccccc2-c2nn[nH]n2)cc1` are -23% and 19 nM. Molecule `CCCCc1nc(-c2c(C(=O)OC)ccc[n+]2[O-])cn1Cc1ccc(-c2ccccc2-c2nn[nH]n2)cc1` gave a Ki in test [1] of 29 nM.

Take `CCCCc1nc(-c2ccc(C(=O)OC)nn2)cn1Cc1ccc(-c2ccccc2-c2nn[nH]n2)cc1`: in the test with Rattus norvegicus [2], the Inhibition is on record as -9.3%. Further, the Ki in test [1] was determined as 8.8 nM. In the case of `CCCCc1nc(-c2cnccn2)cn1Cc1ccc(-c2ccccc2-c2nn[nH]n2)cc1`, the Ki in test [1] is given as 40 nM. Still for that read-out and setting: in the case of `CCCCc1nc(-c2nc(C)cc(C)c2C(=O)OC)cn1Cc1ccc(-c2ccccc2-c2nn[nH]n2)cc1` it was 53 nM; in that of `CCCCc1nc(-c2cc(C(=O)OC)c[n+]([O-])c2)cn1Cc1ccc(-c2ccccc2-c2nn[nH]n2)cc1`, 41 nM. For the molecule `CCCCc1nc(-c2ccc(C(=O)OC)cn2)cn1Cc1ccc(-c2ccccc2-c2nn[nH]n2)cc1`, the Inhibition in the test on Rattus norvegicus [2] is -33%. For the same molecule, the Ki in test [1] is recorded as 12 nM. Regarding `CCCCc1nc(-c2nc(C)cnc2C)cn1Cc1ccc(-c2ccccc2-c2nn[nH]n2)cc1`, in the test with Rattus norvegicus [2], the Inhibition was -18%. The same molecule had a pKi in test [1] of 7.11. Molecule `CCCCc1nc(-c2cnccc2C(=O)OC)cn1Cc1ccc(-c2ccccc2-c2nn[nH]n2)cc1` had a Ki in test [1] of 67 nM. On to `CCCCc1nc(-c2cnc(C(=O)OC)nc2C)cn1Cc1ccc(-c2ccccc2-c2nn[nH]n2)cc1`, for which the Ki in test [1] was 70 nM. `CCCCc1nc(Cl)c(CO)n1Cc1ccc(-c2ccccc2-c2nnn[nH]2)cc1` [LOSARTAN]: the Inhibition in the test with Rattus norvegicus [2] is on record as -33%. For the molecule `CCCCc1nc(-c2ccc(C(=O)OC)[n+]([O-])n2)cn1Cc1ccc(-c2ccccc2-c2nn[nH]n2)cc1`, in test [1], the Ki was 54 nM. Regarding `CCCCc1nc(-c2c(C(=O)OC)ccc(C)[n+]2[O-])cn1Cc1ccc(-c2ccccc2-c2nn[nH]n2)cc1`, the Inhibition with Rattus norvegicus [2] was -55%. For the same molecule, the Ki in test [1] stood at 4.5 nM.

Consider `CCCCc1nc(-c2c(C)ncc(C)[n+]2[O-])cn1Cc1ccc(-c2ccccc2-c2nn[nH]n2)cc1`, for which the Inhibition in the test with Rattus norvegicus [2] is -44%. The molecule further displayed a Ki in test [1] of 2.5 nM. `CCCCc1nc(-c2cncc[n+]2[O-])cn1Cc1ccc(-c2ccccc2-c2nn[nH]n2)cc1` displayed a Ki in test [1] of 243 nM.

As to `CCCCc1nc(-c2nccc[n+]2[O-])cn1Cc1ccc(-c2ccccc2-c2nn[nH]n2)cc1`, the Ki in test [1] is 61 nM.
